# High-throughput results deposited in PubChem BioAssay by several laboratories.
# CHOP UPR activ – activators of apoptotic arm of unfolded protein response (CHOP). CHO-CHOP luciferase reporter, UPR activation, luminescence; percent of tunicamycin response over DMSO baseline. activation, % at 10 µM. AID 449763. actives 0.34% (n = 330,000);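 active = at 10 µM dose, activation of 40% or more, normalized to positive control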;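 note: 100% = tunicamycin at 10 µg/mL and 0% = DMSO alone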
#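 System: CHO-CHOP luciferase reporter cell line | Buffer or medium: F12 medium containing 10% fetal bovine serum | Doses: One dose, 10 µM in 0.5% DMSO | Times: 6 h compound exposure at 37 °C after overnight seeding | Signal: Luciferase luminescence | Read-out: % activation vs tunicamycin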
# VLA-4 inh – inhibition in a human VLA-4 binding assay; VLA-4 expressing cells, ligand binding flow cytometry; inhibition, % (about 7 µM as worked out from the volumes in the protocol); actives 0.2% (n = 330,000); in the data active = inhibition above about 50%
# B2AR ag – activates human beta-2 adrenergic receptor causing internalization. Am2.2-beta2AR cells, FAP receptor internalization, flow cytometry. response, % (test concentration not listed). actives 0.43% (n = 340,000);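 active = response above a set limit, near 3 SD of response in nonfluorescent compounds, cut at about 42% in these data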
# Target sequence (P07550 whole entry, looked up): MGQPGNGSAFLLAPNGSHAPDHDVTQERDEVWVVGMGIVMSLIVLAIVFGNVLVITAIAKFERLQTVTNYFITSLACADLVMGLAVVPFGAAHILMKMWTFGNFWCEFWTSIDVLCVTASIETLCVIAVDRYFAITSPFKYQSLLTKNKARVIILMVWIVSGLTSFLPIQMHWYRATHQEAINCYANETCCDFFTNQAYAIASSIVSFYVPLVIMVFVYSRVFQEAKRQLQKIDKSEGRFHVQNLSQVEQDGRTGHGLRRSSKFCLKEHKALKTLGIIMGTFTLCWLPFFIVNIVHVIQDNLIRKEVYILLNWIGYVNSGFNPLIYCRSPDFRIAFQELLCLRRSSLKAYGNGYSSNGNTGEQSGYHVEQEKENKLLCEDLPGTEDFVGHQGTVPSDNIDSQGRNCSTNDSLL
# UPR XBP1 act – adaptive UPR (XBP1) activation | activation, % at 20 µM | CHO-XBP1 luciferase reporter, IRE1-XBP1 UPR activation, luminescence; percent of tunicamycin response, DMSO as zero | actives 0.33% (n = 330,000);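 active = versus positive control, 20 µM dose yields 30% or more activation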;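 note: 100% = tunicamycin at 10 µg/mL and 0% = DMSO only wells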
#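 Signal: luciferase luminescence; Assay system: CHO-XBP1 luciferase reporter cells; Amount: one thousand reporter cells per well; Dosing: 20 µM single concentration, DMSO 1%; Benchmarks: high control tunicamycin 10 µg/mL final, low control DMSO vehicle only; Schedule: 6 h compound exposure at 37 °C, 5% CO2; Evaluation: percent activation relative to tunicamycin reference.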
# CHOP inh – blocks CHOP induction under ER stress; AID 2732; CHO-K1 CHOP-promoter luciferase, tunicamycin-induced, 15-18 h; actives 3.8% (n = 220,000); inhibition, % at 10 µM;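 active = compounds that reduced the stress-induced luciferase reporter signal by more than about 70% of percent inhibition, limit read from the data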;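 note: 0% = tunicamycin plus vehicle and 100% = wells without tunicamycin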
# Active calls of the source: *; / = not tested or not shown; ! = a repeat was not active. Shown is part of a subset that was picked to be rich in hits.
SMILES,CHOP UPR activ,VLA-4 inh,B2AR ag,UPR XBP1 act,CHOP inh
CCc1ccc(S(=O)(=O)NCc2cn3c(C)csc3n2)s1,-0.4,10.8,-0.2,-0.6,90.2*
O=C(Nc1ccc2c(c1)CCC2)c1cc(S(=O)(=O)Nc2ccc(F)cc2)c(Cl)cc1Cl,-0.1,-0.4,-4.3,-1.5,78.2*
CN(C(=O)Nc1ccc(Cl)cc1Cl)[C@H]1c2cc(Br)ccc2OC[C@H]1CO,-1.3,9.1,4.4,-1.6,89.0*
Nc1nc(SCC(=O)Nc2ccc(OCc3ccccc3)cc2)n[nH]1,2.5,-0.3,0.2,0.0,4.6
CCOC(=O)c1ccc(Nc2nc(-c3cccnc3)nc3ccccc23)cc1,9.5,17.4,18.4,20.4,92.8*
COc1ccc(NC2=CC(=O)CC(c3ccccc3)C2)cc1 (centres undefined),0.3,6.8,-1.9,0.3,-15.9
Cc1cc(Br)ccc1NC(=O)CN1C(=S)NC(C)(C)CC1C (centres undefined),-0.1,10.3,-7.3,-1.1,12.6
Clc1cccc(-c2nc(-c3ccccn3)no2)c1,-7.5,15.6,-8.5,-6.2,59.8
O=C(Nc1cccc(C(F)(F)F)c1)c1ccccc1NC(=O)C1CCCCC1,0.5,11.0,-1.1,-1.1,94.5*
CCOC(=O)c1cccc(NC(=O)CCc2nc(-c3ccc(C)cc3)no2)c1,-3.5,-7.4,8.1,-2.1,56.8
Cc1cc(C)nc(NS(=O)(=O)c2ccc(NC(=O)CCC3COc4ccccc4O3)cc2)n1 (centres undefined),-3.9,0.7,-2.7,-0.4,77.4*
CCC(C)n1c(SCc2ccc([N+](=O)[O-])cc2)nc2ccsc2c1=O (centres undefined),1.8,12.5,3.1,1.5,73.7*
COc1cc([C@@H]2c3cc4c(cc3[C@H](O)C3COC(=O)[C@@H]32)OCO4)cc(OC)c1OC (some centres undefined),/,/,/,/,47.5
O=C(CC1NC(=O)NC1=O)Nc1ccc(Cl)cc1 (centres undefined),1.9,-67.6,3.2,2.1,74.6*
COc1cc2c(OC(C)=O)c3c(c(-c4ccc5c(c4)OCO5)c2cc1OC)C(=O)OC3,3.3,31.3,58.7*,-4.5,-14.5
C/C(=N\NC(=O)Nc1ccccc1)c1ccc2ccccc2c1,-2.6,-2.0,12.7,0.4,80.3*
CCC(C)c1ccccc1N1CC(C(=O)Nc2cccc(S(=O)(=O)N3CCOCC3)c2)CC1=O (centres undefined),-0.7,2.2,6.1,-1.2,/
O=C(/C=C/c1ccccc1)NCCSc1ccc(Cl)cc1,-3.9,4.9,-2.3,-1.8,77.4*
CC(=O)Nc1ccc2oc(-c3cc(F)c(F)cc3Cl)nc2c1,4.2,4.3,-20.3,-0.5,82.4*
COc1ccc(Nc2nnc(-c3ccc(C)cc3)c3ccccc23)cc1C(=O)N1CCCCC1,0.5,4.9,20.8,-4.5,40.9
O=C(Nc1nc2ccc3ccccc3c2s1)c1ccc(N2CCCCC2)c([N+](=O)[O-])c1,6.0,10.4,5.2,14.7,-19.6
COC(=O)c1cc(CN2CCN(c3ccccc3C)CC2)ccc1O,-3.2,-6.3,5.4,-2.4,72.0*
CC(C)CCOc1cccc(OCC(=O)O)c1,-1.4,/,-7.4,-0.9,86.3*
COc1cccc(NC(=O)c2ccccc2Oc2ccccc2)c1,0.8,5.4,-8.4,-2.3,/
COc1ccc(CCNS(=O)(=O)c2cccc3nsnc23)cc1OC,-2.0,3.9,-2.9,-3.2,15.2
SMILES,CHOP UPR activ,VLA-4 inh,B2AR ag,UPR XBP1 act,CHOP inh
O=C(NNc1ccccc1)Nc1ccccc1F,3.2,5.1,3.3,8.9,/
Cn1c(CSc2nc3ccccc3n2C)nc2ccccc21,0.8,-3.6,-6.5,-1.0,4.3
FC(F)(F)c1cc(-c2ccc(Cl)cc2)nc(NCc2cccnc2)n1,1.0,-2.7,-14.4,0.2,89.0*
O=C(CCS(=O)(=O)c1cccc2nonc12)N1CCOCC1,2.0,-2.0,-0.3,-0.1,41.9
CCNC(=O)/C(C#N)=C/c1c(N(Cc2ccccc2)Cc2ccccc2)nc2ccccn2c1=O,-0.1,3.5,23.0,2.3,32.4
CN(C(=O)COC(=O)c1cccc(F)c1)c1ccccc1,1.0,29.8,3.0,1.0,/
CCOc1cc(Br)c(Br)c(C=Nc2ccc(NC(C)=O)cc2)c1O,0.5,1.7,4.1,-3.2,86.8*
CCN(CC)S(=O)(=O)c1ccc(C)c(NC(=S)N2CCN(C/C=C/c3ccccc3)CC2)c1,1.1,-8.2,-10.5,-0.3,80.6*
O=C(/C=C/c1ccc2c(c1)OCO2)NCCSCc1ccc(Cl)cc1Cl,7.4,/,96.2*,-0.7,-26.1
NS(=O)(=O)c1ccc(-c2ccc(/C=C3\C(=O)Nc4ccccc43)o2)cc1,1.8,-14.8,/,3.5,/
Cc1ccccc1OCC(=O)NC(=S)Nc1ccc(S(=O)(=O)NC2CCCCC2)cc1,-1.6,-0.3,-3.6,-3.7,77.3*
C=CCN(CC=C)C(=O)C1CCN(S(=O)(=O)c2ccc(-n3cnnn3)cc2)CC1,-0.3,5.5,-14.7,-2.5,/
COc1ccccc1-c1nc2cc(Cl)ccc2c(=O)n1O,-0.8,-6.4,6.8,-2.0,/
Cc1nn(-c2ccc(F)cc2)c(Cl)c1/C=C1\C(=O)Nc2ccccc21,0.6,3.6,10.1,2.2,93.7*
O=C(CCOc1ccccc1)Nc1nnc(-c2ccc3c(c2)OCCO3)o1,3.5,-2.4,-1.4,2.9,28.7
O=C(c1ccccc1Cl)N1CCN(c2ccccn2)CC1,-2.3,-4.4,1.5,-0.6,34.4
Oc1ccc2ccccc2c1/C=N/Nc1nnc(-c2ncc[nH]2)c2ccccc12,-1.5,-12.8,10.4,2.2,79.5*
Cc1ccc(Nc2c(-c3ccccn3)nc3ccc(C)cn23)cc1,19.3,0.7,37.5,9.4,80.0*
Fc1ccc(N/N=C/C=C/c2ccccc2)c(F)c1,3.7,5.9,2.3,5.7,77.0*
C/C(=N\NC(=O)c1ccccc1NC(=O)c1ccc(Cl)cc1)c1ccncc1,-9.2,-7.7,10.9,-6.1,72.2*
CCOC(=O)c1c(C)n(-c2ccc(C)cc2)c2ccc(OCC(O)CN3CCN(C)CC3)cc12 (centres undefined),/,/,26.2,/,16.4
COc1cccc(NC(=O)C2CCN(S(=O)(=O)c3ccc4[nH]c(=O)ccc4c3)CC2)c1,-2.3,-7.1,-1.8,-0.6,/
c1ccc2c(c1)OCC(c1nnc3sc(-c4ccc5c(c4)OCO5)nn13)O2 (centres undefined),2.9,-2.4,-6.2,2.9,85.6*
COc1ccc(-c2noc(CCC(=O)N3CCN(c4ccc(F)cc4)CC3)n2)cc1,1.8,/,0.2,-2.3,/
CCCCCc1nc2c(C#N)c(-c3ccc(Cl)cc3)ccn2n1,2.7,3.1,13.4,4.2,91.6*
COc1ccc(NC(=O)COC(=O)CNC(=O)c2cc(OC)c(OC)c(OC)c2)cc1,1.0,9.6,3.2,0.0,5.2
O=C(Nc1ccc(Cl)cc1)Nc1ccc(Cl)c(Cl)c1,9.9,10.6,/,6.5,/
